Reference: paper PMC10598825 (JACS Au, 2023)
Where a chain is given by its changes, count along the chain named.

Assays:
BcTSPO 34/102-K98E [1] = molecular target: T1, BcTSPO 34/102-K98E (Bacillus cereus, UniProt Q81BL7, A34C/C107S/K98E/L102C); assay: PpIX degradation activity assay; assay type: biochemical; conditions: TSPO 34/102-K98E in nanodiscs, PpIX:TSPO 1:1
T1 sequence (Q81BL7 1-153 A34C/K98E/L102C/C107S): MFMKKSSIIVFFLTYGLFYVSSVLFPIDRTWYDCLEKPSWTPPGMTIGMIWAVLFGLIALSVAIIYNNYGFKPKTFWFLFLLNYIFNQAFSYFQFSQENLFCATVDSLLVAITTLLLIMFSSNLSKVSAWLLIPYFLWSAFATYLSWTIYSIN
Summary of the method: (§1)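 His10-tagged Bacillus cereus TSPO (C107S cysteine-free background) was expressed in E. coli BL21(DE3) pLysS, Ni-purified in β-DDM, then reconstituted into MSP1D1 nanodiscs with POPC:POPE 60:40 (TSPO/MSP/lipid/cholate 1/4/270/540). PpIX and loaded nanodiscs were mixed 1:1 molar in a 1 mm quartz cuvette. Emission at 633 nm was recorded in pulses of 60 s continuous illumination. V0 was taken as the absolute slope of a linear fit to the first three points (~120 s). Triplicate, mean ± SE.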

BcTSPO W51F [2] = molecular target: T2, BcTSPO W51F (Bacillus cereus, UniProt Q81BL7, C107S/W51F); assay: PpIX degradation activity assay; assay type: biochemical; conditions: TSPO W51F in nanodiscs, PpIX:TSPO 1:1
T2 sequence (Q81BL7 1-153 W51F/C107S): T1 sequence (Q81BL7 1-153 A34C/K98E/L102C/C107S) with C34A, W51F, E98K, C102L
Summary of the method: as §1

BcTSPO 34/102-D33P [3] = molecular target: T3, BcTSPO 34/102-D33P (Bacillus cereus, UniProt Q81BL7, A34C/C107S/D33P/L102C); assay: Tryptophan fluorescence quenching binding assay; conditions: detergent-solubilized TSPO 34/102-D33P; in words
T3 sequence (Q81BL7 1-153 D33P/A34C/L102C/C107S): T1 sequence (Q81BL7 1-153 A34C/K98E/L102C/C107S) with D33P, E98K

BcTSPO W138F [4] = molecular target: T4, BcTSPO W138F (Bacillus cereus, UniProt Q81BL7, C107S/W138F); assay: PpIX degradation activity assay; assay type: biochemical; conditions: TSPO W138F in nanodiscs, PpIX:TSPO 1:1
T4 sequence (Q81BL7 1-153 C107S/W138F): T1 sequence (Q81BL7 1-153 A34C/K98E/L102C/C107S) with C34A, E98K, C102L, W138F
Summary of the method: as §1

BcTSPO S22C-PEG = assay: Tryptophan fluorescence quenching binding assay; design: species or system Bacillus cereus; conditions: DDM-solubilized TSPO S22C conjugated with 5 kDa PEG; higher than WT
[5] = molecular target: T5, BcTSPO 34/102 double-cysteine variant (Bacillus cereus, UniProt Q81BL7, A34C/C107S/L102C); assay: PpIX degradation activity assay; assay type: biochemical; conditions: TSPO 34/102 in nanodiscs, PpIX:TSPO 1:1
T5 sequence (Q81BL7 1-153 A34C/L102C/C107S): T1 sequence (Q81BL7 1-153 A34C/K98E/L102C/C107S) with E98K
Summary of the method: as §1

BcTSPO W51F [6] = molecular target: T2, BcTSPO W51F; assay: Tryptophan fluorescence quenching binding assay; conditions: detergent-solubilized TSPO W51F; in words
BcTSPO 34/151-D33P [7] = molecular target: T6, BcTSPO 34/151-D33P (Bacillus cereus, UniProt Q81BL7, A34C/C107S/D33P/S151C); assay: Tryptophan fluorescence quenching binding assay; conditions: detergent-solubilized TSPO 34/151-D33P; in words
T6 sequence (Q81BL7 1-153 D33P/A34C/C107S/S151C): T1 sequence (Q81BL7 1-153 A34C/K98E/L102C/C107S) with D33P, E98K, C102L, S151C

[8] = molecular target: T7, BcTSPO 23/35 double-cysteine variant (Bacillus cereus, UniProt Q81BL7, C107S/L35C/V23C); assay: PpIX degradation activity assay; assay type: biochemical; conditions: TSPO 23/35 in nanodiscs, PpIX:TSPO 1:1
T7 sequence (Q81BL7 1-153 V23C/L35C/C107S): T1 sequence (Q81BL7 1-153 A34C/K98E/L102C/C107S) with V23C, C34A, L35C, E98K, C102L
Summary of the method: as §1

BcTSPO 34/102-D33P [9] = molecular target: T3, BcTSPO 34/102-D33P; assay: PpIX degradation activity assay; assay type: biochemical; conditions: TSPO 34/102-D33P in nanodiscs, PpIX:TSPO 1:1
Summary of the method: as §1

BcTSPO 34/151-W138F [10] = molecular target: T8, BcTSPO 34/151-W138F (Bacillus cereus, UniProt Q81BL7, A34C/C107S/S151C/W138F); assay: PpIX degradation activity assay; assay type: biochemical; conditions: TSPO 34/151-W138F in nanodiscs, PpIX:TSPO 1:1
T8 sequence (Q81BL7 1-153 A34C/C107S/W138F/S151C): T1 sequence (Q81BL7 1-153 A34C/K98E/L102C/C107S) with E98K, C102L, W138F, S151C
Summary of the method: as §1

BcTSPO 34/151-W138F [11] = molecular target: T8, BcTSPO 34/151-W138F; assay: Tryptophan fluorescence quenching binding assay; conditions: detergent-solubilized TSPO 34/151-W138F; in words
WT BcTSPO = molecular target: T9, WT BcTSPO (Bacillus cereus, UniProt Q81BL7); assay: PpIX degradation activity assay; assay type: biochemical; conditions: WT TSPO in nanodiscs, PpIX:TSPO 1:1, light exposure
T9 sequence (Q81BL7 1-153): T1 sequence (Q81BL7 1-153 A34C/K98E/L102C/C107S) with C34A, E98K, C102L, S107C
Summary of the method: as §1

[12] = molecular target: T7, BcTSPO 23/35 double-cysteine variant; assay: Tryptophan fluorescence quenching binding assay; conditions: detergent-solubilized TSPO 23/35; in words
BcTSPO 34/151-K98E [13] = molecular target: T10, BcTSPO 34/151-K98E (Bacillus cereus, UniProt Q81BL7, A34C/C107S/K98E/S151C); assay: PpIX degradation activity assay; assay type: biochemical; conditions: TSPO 34/151-K98E in nanodiscs, PpIX:TSPO 1:1
T10 sequence (Q81BL7 1-153 A34C/K98E/C107S/S151C): T1 sequence (Q81BL7 1-153 A34C/K98E/L102C/C107S) with C102L, S151C
Summary of the method: as §1

[14] = molecular target: T11, BcTSPO 34/151 double-cysteine variant (Bacillus cereus, UniProt Q81BL7, A34C/C107S/S151C); assay: PpIX degradation activity assay; assay type: biochemical; conditions: TSPO 34/151 in nanodiscs, PpIX:TSPO 1:1
T11 sequence (Q81BL7 1-153 A34C/C107S/S151C): T1 sequence (Q81BL7 1-153 A34C/K98E/L102C/C107S) with E98K, C102L, S151C
Summary of the method: as §1

BcTSPO 34/151-D33P [15] = molecular target: T6, BcTSPO 34/151-D33P; assay: PpIX degradation activity assay; assay type: biochemical; conditions: TSPO 34/151-D33P in nanodiscs, PpIX:TSPO 1:1
Summary of the method: as §1

[16] = molecular target: T12, BcTSPO 23/151 double-cysteine variant (Bacillus cereus, UniProt Q81BL7, C107S/S151C/V23C); assay: PpIX degradation activity assay; assay type: biochemical; conditions: TSPO 23/151 in nanodiscs, PpIX:TSPO 1:1
T12 sequence (Q81BL7 1-153 V23C/C107S/S151C): T1 sequence (Q81BL7 1-153 A34C/K98E/L102C/C107S) with V23C, C34A, E98K, C102L, S151C
Summary of the method: as §1

BcTSPO W138F [17] = molecular target: T4, BcTSPO W138F; assay: Tryptophan fluorescence quenching binding assay; conditions: detergent-solubilized TSPO W138F; in words
BcTSPO 34/102-K98E [18] = molecular target: T1, BcTSPO 34/102-K98E; assay: Tryptophan fluorescence quenching binding assay; conditions: detergent-solubilized TSPO 34/102-K98E; in words
BcTSPO 34/151-K98E [19] = molecular target: T10, BcTSPO 34/151-K98E; assay: Tryptophan fluorescence quenching binding assay; conditions: detergent-solubilized TSPO 34/151-K98E; in words

C=CC1=C(C)c2cc3[nH]c(cc4nc(cc5[nH]c(cc1n2)c(C)c5CCC(=O)O)C(CCC(=O)O)=C4C)c(C)c3C=C [PpIX, protoporphyrin IX]
approximately 5 nM/s: reaction velocity V0 of PpIX degradation (BcTSPO 34/102-K98E [1]) | reaction velocity V0 of PpIX degradation (BcTSPO W51F [2]) | reaction velocity V0 of PpIX degradation [8] | reaction velocity V0 of PpIX degradation (BcTSPO 34/102-D33P [9]) | reaction velocity V0 of PpIX degradation (BcTSPO 34/151-K98E [13]) | reaction velocity V0 of PpIX degradation (BcTSPO 34/151-D33P [15])
approximately 17 nM/s: reaction velocity V0 of PpIX degradation [5] | reaction velocity V0 of PpIX degradation (WT BcTSPO) | reaction velocity V0 of PpIX degradation [14] | reaction velocity V0 of PpIX degradation [16]
below 2 nM/s: reaction velocity V0 of PpIX degradation (BcTSPO W138F [4]) | reaction velocity V0 of PpIX degradation (BcTSPO 34/151-W138F [10])
much higher: dissociation constant Kd of PpIX compared with WT (BcTSPO 34/102-D33P [3]) | dissociation constant Kd of PpIX compared with WT (BcTSPO W51F [6]) | dissociation constant Kd of PpIX compared with WT (BcTSPO 34/151-D33P [7]) | dissociation constant Kd of PpIX compared with WT [12] | dissociation constant Kd of PpIX compared with WT (BcTSPO 34/102-K98E [18]) | dissociation constant Kd of PpIX compared with WT (BcTSPO 34/151-K98E [19])
approximately 10 fold: Kd value of S22C-PEG relative to that of WT (BcTSPO S22C-PEG)
as strongly as WT: binding of PpIX compared with WT (BcTSPO 34/151-W138F [11]) | binding of PpIX compared with WT (BcTSPO W138F [17])
